# Key:
# [1] = test system: Clostridium botulinum; test: Inhibition of botulinum neurotoxin serotype A light chain metalloprotease at 50 uM
# Outline: (§1)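 Percent inhibition of BoNT/A light chain metalloprotease activity was measured at a single inhibitor concentration, by a method described in earlier work, in duplicate.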
# [2] = Inhibition of botulinum neurotoxin serotype A light chain metalloprotease; design: species or system Clostridium botulinum
# Outline: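 Metalloprotease activity of the BoNT/A light chain was measured by a method described in earlier work. IC50 was derived from concentration-versus-inhibition plots using seven or nine concentrations per inhibitor, averaged from duplicate determinations.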
# [3] = test system: Clostridium botulinum; test: Inhibition of botulinum neurotoxin serotype A light chain metalloprotease at 20 uM; outline: as §1
SMILES,inhibition [1],IC50 [2],inhibition [3]
COC(=O)CCC(C)[C@H]1CC[C@H]2[C@@H]3[C@H](OC(C)=O)C[C@@H]4C[C@H](OCCNc5ccnc6cc(Cl)ccc56)CC[C@]4(C)[C@H]3CC(OC(C)=O)[C@]12C (stereo partly specified),9%,–,–
COC(=O)CCC(C)[C@H]1CC[C@H]2[C@@H]3[C@H](OC(C)=O)C[C@@H]4C[C@H](OC(C)=O)CC[C@]4(C)[C@H]3C[C@H](OC(C)=O)[C@]12C (stereo partly specified),0%,–,–
COC(=O)CCC(C)[C@H]1CC[C@H]2[C@@H]3[C@H](OC(C)=O)C[C@@H]4C[C@@H](NCCNc5ccnc6cc(Cl)ccc56)CC[C@]4(C)[C@H]3C[C@H](OC(C)=O)[C@]12C (stereo partly specified),80%,17 µM,–
COC(=O)CCC(C)[C@H]1CC[C@H]2[C@@H]3[C@H](OC(C)=O)C[C@@H]4C[C@H](N)CC[C@]4(C)[C@H]3C[C@H](OC(C)=O)[C@]12C (stereo partly specified),13%,–,–
COC(=O)CCC(C)[C@H]1CC[C@H]2[C@@H]3[C@H](OC(C)=O)C[C@@H]4C[C@H](NCCNc5ccnc6cc(Cl)ccc56)CC[C@]4(C)[C@H]3C[C@H](OC(C)=O)[C@]12C (stereo partly specified),90%,7 µM,–
COC(=O)CCC(C)[C@H]1CC[C@H]2[C@@H]3[C@H](OC(C)=O)C[C@@H]4C[C@H](OCCNCCNc5ccnc6cc(Cl)ccc56)CC[C@]4(C)[C@H]3CC(OC(C)=O)[C@]12C (stereo partly specified),62%,–,–
Nc1ccnc2cc(Cl)ccc12,12%,–,–
Clc1ccc2c(NCCCN(CCCNc3ccnc4cc(Cl)ccc34)CCCNc3ccnc4cc(Cl)ccc34)ccnc2c1,–,3.2 µM,67%
